Reference: paper PMC6420351 (ACS chemical biology, 2019)
One block for each molecule: values may come before it.

Legend:
CRBP1 [1] = target: T1, CRBP1 (Homo sapiens, UniProt P09455); experiment: Fluorescence atROL-replacing; format: binding; details: for binding to CRBP1: fluorescence titration of holo-CRBP1, 0–10 μM range for O-1918
T1 sequence (P09455 1-135): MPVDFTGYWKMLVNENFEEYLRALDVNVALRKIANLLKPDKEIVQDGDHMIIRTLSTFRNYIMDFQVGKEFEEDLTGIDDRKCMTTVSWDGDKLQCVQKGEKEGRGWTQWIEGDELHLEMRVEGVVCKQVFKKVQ

rodents = details: previous studies of wound healing, vasodilation, diabetes; cited from earlier work
[2] = test system: visual cycle retinoid flow; experiment: Visual chromophore regeneration after flash; format: in vivo, Balb/cJ mice; details: 0.25 mg of compound 1.5 h prior to flash bleaching 75% of rhodopsin
Summary of the method: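 Dark-adapted (≥24 h) Balb/cJ mice given 0.25 mg test compound or DMSO 1.5 h before a flash bleaching 75% of rhodopsin. Kept dark, euthanised 1 min–8 h later; eyes frozen in liquid nitrogen. Under dim red light, eyes homogenised in 40 mM hydroxylamine in PBS/methanol (20 min RT), then hexane-extracted. Normal-phase HPLC (step ethyl acetate/hexane gradient) read at 325 and 360 nm, quantified against standards; n = 4, mean ± sd.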

RPE65 = RPE65 (Bos taurus, UniProt Q28175); experiment: RPE65 isomerization activity assay in RPE microsomes; format: biochemical; details: bovine RPE microsomes preincubated with 10–50 μM
RPE65, sequence (Q28175 whole entry): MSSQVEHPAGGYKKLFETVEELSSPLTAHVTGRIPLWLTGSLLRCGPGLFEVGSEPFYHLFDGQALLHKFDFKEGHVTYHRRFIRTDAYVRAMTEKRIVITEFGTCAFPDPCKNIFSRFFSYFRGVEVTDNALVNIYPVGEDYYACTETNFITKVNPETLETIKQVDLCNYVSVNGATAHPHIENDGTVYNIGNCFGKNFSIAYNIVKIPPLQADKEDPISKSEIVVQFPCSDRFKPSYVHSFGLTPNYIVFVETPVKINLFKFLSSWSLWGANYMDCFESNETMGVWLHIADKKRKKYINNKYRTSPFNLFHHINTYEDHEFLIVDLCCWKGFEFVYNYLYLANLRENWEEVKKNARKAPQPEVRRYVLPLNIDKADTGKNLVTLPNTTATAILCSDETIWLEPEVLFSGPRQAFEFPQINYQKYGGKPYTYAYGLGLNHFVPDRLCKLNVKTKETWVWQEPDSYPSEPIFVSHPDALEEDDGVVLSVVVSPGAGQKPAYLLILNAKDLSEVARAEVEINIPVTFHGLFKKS
Summary of the method: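 UV-bleached bovine RPE microsomes were the RPE65 source, reacting in the presence of CRALBP. Microsomes preincubated with 10–50 μM test compound (1:1 to 1:5 molar excess). Reaction started with atROL (final 10 μM) and run at 30 °C for 30 min. Products extracted with hexane and analysed by normal-phase HPLC.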

CRBP3 = target: T2, CRBP3 (Homo sapiens, UniProt P82980); experiment: Co-crystallization / X-ray structure of CRBP3 with ligand; format: binding; details: crystal structure PDB 6E5W
T2 sequence (P82980 1-135): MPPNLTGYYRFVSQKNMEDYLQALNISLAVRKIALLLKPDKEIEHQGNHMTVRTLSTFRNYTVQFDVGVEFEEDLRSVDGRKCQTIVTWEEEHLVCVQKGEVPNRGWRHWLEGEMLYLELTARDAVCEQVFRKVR
Summary of the method: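 Apo-CRBP3 (8 mg mL−1) preincubated 15 min with 300 μM test compound. Drops made from 1 μL protein plus 1 μL 0.2 M sodium malonate pH 5.0, 20% PEG 3350 (w/v). Grown by sitting-drop vapour diffusion at RT.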

[3] = test system: recovery of visual sensitivity; experiment: Scotopic full-field ERG recovery after photobleach; format: in vivo, Balb/cJ mice; details: 30 mg/kg; ERG 4 h after flash bleaching ~50% of visual pigment
[4] = Detection and quantification of abn-CBD in the ocular tissues; format: in vivo, Balb/cJ mice
Summary of the method: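 Balb/cJ mice (5–8 weeks, dark-adapted ≥24 h) given a single i.p. 15 mg kg−1 dose. At 1–15 h mice were anaesthetised with ketamine and PBS-perfused. Eyes homogenised in PBS/methanol with 100 pmol deuterated test-compound internal standard, then hexane-extracted, dried and redissolved in ethanol. Quantified by LC/MS on a C18 column (70–100% methanol/water over 10 min), positive-mode ESI ion trap.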

CRBP4 = target: T3, CRBP4 (Homo sapiens, UniProt Q96R05); experiment: Co-crystallization / X-ray structure of CRBP4 with ligand; format: binding; details: crystal structure PDB 6E6K
T3 sequence (Q96R05 1-134): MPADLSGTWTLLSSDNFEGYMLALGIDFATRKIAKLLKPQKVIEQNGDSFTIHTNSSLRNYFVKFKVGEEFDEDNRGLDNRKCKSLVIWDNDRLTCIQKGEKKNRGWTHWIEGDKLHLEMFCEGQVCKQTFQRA
Summary of the method: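 CRBP4 purified with a final 0–0.5 M NaCl gradient in 10 mM Tris/HCl pH 8.0, then concentrated to 6 mg mL−1. Protein preincubated with test compound. Crystallised in 0.2 M NaCl, 0.1 M BisTris pH 6.5, 25% PEG 3350 (w/v) by sitting-drop vapour diffusion at RT.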

[5] = test system: light-induced retinal damage; experiment: Bright light-induced retinal degeneration; format: in vivo, Balb/cJ mice; details: IP injection 1.5 h prior to light; OCT and histology a week later
CRBP2 = target: T4, CRBP2 (Homo sapiens, UniProt P50120); experiment: Fluorescence-binding assay with CRBP2
T4 sequence (P50120 1-134): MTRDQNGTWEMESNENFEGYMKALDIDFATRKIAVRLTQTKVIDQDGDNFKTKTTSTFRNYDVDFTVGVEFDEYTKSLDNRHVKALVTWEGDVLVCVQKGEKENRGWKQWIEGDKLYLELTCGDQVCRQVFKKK

cannabinoid receptor 1 = details: cited from earlier work
cannabinoid receptor 2 = details: cited from earlier work
RDH5 = target: T5, RDH5 (Bos taurus, UniProt Q27979); experiment: 11-cis-retinol oxidation assay in RPE microsomes; format: biochemical; details: bovine RPE microsomes preincubated with 10–50 μM
T5 sequence (Q27979 1-318): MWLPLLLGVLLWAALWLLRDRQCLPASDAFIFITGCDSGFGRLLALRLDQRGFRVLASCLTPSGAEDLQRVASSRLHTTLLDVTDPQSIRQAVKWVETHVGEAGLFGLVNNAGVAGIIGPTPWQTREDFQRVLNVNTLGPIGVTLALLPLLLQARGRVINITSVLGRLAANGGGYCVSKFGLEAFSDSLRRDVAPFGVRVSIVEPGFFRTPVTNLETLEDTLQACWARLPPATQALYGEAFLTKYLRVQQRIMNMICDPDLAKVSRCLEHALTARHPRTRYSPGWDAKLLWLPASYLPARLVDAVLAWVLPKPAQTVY
Summary of the method: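 Bovine RPE microsomes (~100 μg total protein) preincubated with 10–50 μM test compound (1:1 to 1:5 molar excess) in 20 mM Tris/HCl pH 8.0, 1% BSA, 20 μM NAD+. 11-cis-Retinol (10 μM) added; 30 °C, 10 min. Stopped with methanol containing 40 mM hydroxylamine, 15 min RT. Hexane extract run on normal-phase HPLC (isocratic 10% ethyl acetate/hexane), detected at 325 nm.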

LRAT = target: T6, LRAT (Bos taurus, UniProt Q9BGL2); experiment: Retinol esterification assay in RPE microsomes; format: biochemical; details: bovine RPE microsomes preincubated with 10–50 μM
T6 sequence (Q9BGL2 1-230): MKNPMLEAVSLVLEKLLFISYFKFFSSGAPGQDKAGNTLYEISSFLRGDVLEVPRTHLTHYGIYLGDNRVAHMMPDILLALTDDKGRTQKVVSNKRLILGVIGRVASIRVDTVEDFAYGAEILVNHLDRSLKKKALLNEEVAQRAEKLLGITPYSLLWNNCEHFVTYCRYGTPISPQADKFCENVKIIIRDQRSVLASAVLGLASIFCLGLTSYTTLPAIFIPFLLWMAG
Summary of the method: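 UV-treated bovine RPE microsomes (~100 μg total protein) in 20 mM Tris/HCl pH 7.4, 1 mM DTT, 1% BSA. Test compound (10, 20 or 50 μM) added before atROL (final 10 μM). Initial rate taken after 5 min at RT, quenched with methanol, extracted with hexane. Normal-phase HPLC (isocratic 10% ethyl acetate/hexane, 325 nm). Retinyl esters quantified against synthetic standards.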

CRBP1 [6] = details: read-out: affinity for atROL; cited from earlier work

Compound: C=C(C)[C@@H]1CCC(C)=CC1c1c(O)cc(C)cc1O (stereo partly drawn) [CBDO, 5-methyl-2-[(6R)-3-methyl-6-prop-1-en-2-ylcyclohex-2-en-1-yl]benzene-1,3-diol]
- Ki (CRBP1 [1]): ~1700 nM
- fold increase of the Ki value (CRBP1 [1]; further increase relative to abn-CBDO): 6.3 fold

Compound: C=C(C)[C@@H]1CCC(C)=C[C@H]1c1c(OC)cc(C)cc1OC [O-1918, 1,3-dimethoxy-5-methyl-2-[(1R,6R)-3-methyl-6-prop-1-en-2-ylcyclohex-2-en-1-yl]benzene]
- binding to CRBP1 (CRBP1 [1]): abolished the meaningful binding

Compound: C=C(C)[C@@H]1CCC(C)=C[C@H]1c1c(O)cc(O)cc1CCCCC [abn-CBD, 4-[(1R,6R)-3-Methyl-6-prop-1-en-2-ylcyclohex-2-en-1-yl]-5-pentylbenzene-1,3-diol]
- toxicity in rodents (rodents): did not report toxicity
- atROL level during chromophore regeneration [2]: transient accumulation of atROL
- rate of 11-cis-retinal regeneration [2]: noticeably slower
- rate of all-trans-retinal clearance vs control [2]: no differences
- effect on RPE65 enzymatic activity (RPE65): did not cause a measurable decline
- binding to CRBP3 (CRBP3): bind abn-CBD similarly to CRBP1
- recovery of a-wave and b-wave amplitudes after light illumination [3]: slower
- half-life ([4]; Balb/cJ, mouse, eye (PBS-perfused, homogenised), ip, 15 mg/kg): ~7 h
- time of maximum ocular level after the injection ([4]; single IP dose 15 mg kg^−1): 2 h
- maximum ocular level ([4]; single IP dose 15 mg kg^−1, PBS-perfused mouse eyes): 58 pmol/eye
- binding to CRBP4 (CRBP4): bind abn-CBD similarly to CRBP1
- Ki (CRBP1 [1]): ~67 nM
- protection against light-induced retinal damage [5]: largely protected against the light-induced retinal damage
- interaction with CRBP2 (CRBP2): absence of interaction
- interaction with cannabinoid receptor 1 (cannabinoid receptor 1): does not interact
- interaction with cannabinoid receptor 2 (cannabinoid receptor 2): does not interact
- effect on RDH5 enzymatic activity (RDH5): did not cause a measurable decline
- effect on LRAT enzymatic activity (LRAT): did not cause a measurable decline

Compound: C=C(C)[C@@H]1CCC(C)=C[C@H]1c1c(C)cc(O)cc1O [abn-CBDO, 5-methyl-4-[(1R,6R)-3-methyl-6-prop-1-en-2-ylcyclohex-2-en-1-yl]benzene-1,3-diol]
- apparent affinity lowered compared with abn-CBD (CRBP1 [1]; fold change of Ki vs abn-CBD): 4.3 times

- Ki (CRBP1 [1]): ~34 nM
Compound: CC1=C(/C=C/C(C)=C/C=C/C(C)=C/CO)C(C)(C)CCC1 [atROL, all-trans-retinol]
- Kd (CRBP1 [6]): < 1 nM

Compound: C=C(C)[C@H]1CC=C(C)CC1 [limonene]
- binding to CRBP1 (CRBP1 [1]): did not observe limonene interacting
